Measured values: ChEMBL document CHEMBL1148129, “Reversal of multidrug resistance by tropane alkaloids from the stems of Erythroxylum rotundifolium” (2002)
≈ marks a conversion by molar mass, not a printed value. Calls of active or inactive are those of the source. The rule behind the calls is not given here.

Experiments:
Lu1 = experiment: Cytotoxicity against human Lu1 cells; assay type: functional; conditions: read-out: ED50 (the source's name)
ASK = experiment: Cytotoxicity against human ASK cells at 20 ug/mL; assay type: functional, cell-based
Col2 = experiment: Cytotoxicity against human Col2 cells; assay type: functional; conditions: read-out: ED50 (the source's name)
[1] = Cytotoxicity against human BC1 cells; assay type: functional; conditions: read-out: ED50 (the source's name)
[2] = Cytotoxicity against human KBV1 cells in presence of vinblastine; assay type: functional; conditions: KB-V1, read-out: ED50 (the source's name)
In short: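 Multidrug-resistant oral epidermoid carcinoma KB-V1 cells were incubated with test compound in the presence of vinblastine at 1.0 µg/mL. Cytotoxicity is reported as ED50 in µg/mL.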

[3] = Cytotoxicity against human KBV1 cells in absence of vinblastine; assay type: functional; conditions: KB-V1, read-out: ED50 (the source's name)
In short: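 Multidrug-resistant oral epidermoid carcinoma KB-V1 cells were incubated with test compound alone, with no vinblastine added. Cytotoxicity is reported as ED50 in µg/mL.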

KB = experiment: Cytotoxicity against human KB cells; assay type: functional; conditions: read-out: ED50 (the source's name)
In short: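 Parental (drug-sensitive) KB oral epidermoid carcinoma cells were exposed to test compound without vinblastine. Cytotoxicity is reported as ED50 in µg/mL.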

LNCaP = experiment: Cytotoxicity against human LNCAP cells; assay type: functional; conditions: read-out: ED50 (the source's name)

SMILES	EC50 (Lu1)	Activity (ASK)	EC50 (Col2)	EC50 [1]	EC50 [2]	EC50 [3]	EC50 (KB)	EC50 (LNCaP)
COc1cc(/C=C/C(=O)O[C@@H]2C[C@@H]3[C@@H](OC(=O)c4ccccc4)[C@@H](O)[C@H](C2)N3C)cc(OC)c1OC	> 20 µg/mL	inactive	> 20 µg/mL	> 20 µg/mL	0.3 µg/mL	2.6 µg/mL (≈ 5.23 µM)	> 20 µg/mL	6.7 µg/mL (≈ 13.5 µM)
COc1cc(/C=C/C(=O)O[C@H]2C[C@H]3C[C@H](OC(=O)c4ccccc4)[C@@H](C2)N3C)cc(OC)c1OC	> 20 µg/mL	inactive	5.1 µg/mL (≈ 10.6 µM)	15.3 µg/mL (≈ 31.8 µM)	0.2 µg/mL	3.6 µg/mL (≈ 7.48 µM)	10.3 µg/mL (≈ 21.4 µM)	10 µg/mL (≈ 20.8 µM)
CN1C2C[C@H](O)CC1[C@@H](OC(=O)c1ccccc1)C2 (some centres not stated)	> 20 µg/mL			> 20 µg/mL	> 20 µg/mL	> 20 µg/mL	> 20 µg/mL	
COc1cc(/C=C/C(=O)O[C@@H]2C[C@@H]3[C@@H](OC(=O)c4cc(OC)c(OC)c(OC)c4)[C@@H](O)[C@H](C2)N3C)cc(OC)c1OC	14.6 µg/mL (≈ 24.8 µM)	inactive	10.4 µg/mL (≈ 17.7 µM)	6.1 µg/mL (≈ 10.4 µM)	6.6 µg/mL	20 µg/mL (≈ 34 µM)	12.6 µg/mL (≈ 21.4 µM)	15 µg/mL (≈ 25.5 µM)
COc1cc(/C=C/C(=O)O[C@@H]2C[C@@H]3[C@@H](OC(=O)c4ccccc4)[C@@H](OC(C)=O)[C@H](C2)N3C)cc(OC)c1OC	> 20 µg/mL	inactive	> 20 µg/mL	14.6 µg/mL (≈ 27.1 µM)	1.1 µg/mL	13.2 µg/mL (≈ 24.5 µM)	14.8 µg/mL (≈ 27.4 µM)	14.9 µg/mL (≈ 27.6 µM)
COc1cc(/C=C\C(=O)O[C@H]2C[C@H]3C[C@H](OC(=O)c4ccccc4)[C@@H](C2)N3C)cc(OC)c1OC	> 20 µg/mL			> 20 µg/mL	0.3 µg/mL	3.5 µg/mL (≈ 7.27 µM)	> 20 µg/mL	
